Measurements from PubChem BioAssay AID504830 (Southern Research Specialized Biocontainment Screening …, 2011).

tested on: HEp-2 cells, RSV plaque reduction, virus titer; assay: RSV titer reduction by inhibitors, cell-based, plaque reduction (AID 504830); settings: at 25 µM; hits give low values
In short: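 Signal: HEp-2 plaque titration, 1% Avicel overlay, six days, neutral red stain / Assay system: RSV Long-infected HEp-2 cells / Timing: 48 h compound exposure at 37 °C after infection / Reagent: RSV Long strain at MOI 0.1, 2 h infection / Doses: post-infection compound, 0.5% DMSO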

Question: `Cc1ccc(NC(=O)[C@@H]2CCCN2S(=O)(=O)c2cccc3cccnc23)c(C)c1` was tested. Which log virus titer change did it give?
Answer: The log virus titer change was -1.

Question: With `Cc1ccc(C)c(NC(=O)[C@@H]2CCCN2S(=O)(=O)c2cccc3cccnc23)c1` as the molecule, how does the log virus titer change read?
Answer: Its log virus titer change is -2.

Question: For `Cc1ccc(NC(=O)C2CCCN2S(=O)(=O)c2cccc3cccnc23)c(C)c1` (centres undefined), which log virus titer change is on record?
Answer: The log virus titer change was -2.1.

Question: How did the log virus titer change turn out when `COc1ccc(C)c(NC(=O)[C@@H]2CCCN2S(=O)(=O)c2cccc3cccnc23)c1` was run?
Answer: The log virus titer change was -1.
